According to ChEMBL document CHEMBL4007473, “Discovery of Potent and Orally Bioavailable GPR40 Full Agonists Bearing Thiophen-2-ylpropanoic Acid Scaffold” (J Med Chem, 2017):
Calls of active or inactive are those of the source. No cut-off for these calls is given here.

Assays:
[1] = Oral bioavailability in Sprague-Dawley rat plasma at 10 mg/kg administered via gavage by LC/MS analysis; type: ADME, organism-based
Summary of the method: (§1)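 Male SD rats (200 ± 20 g), acclimated 7 days, fasted overnight with water; n = 4 per route, 10 mg/kg by oral gavage or 1 mg/kg iv via tail vein. Plasma separated by centrifugation and stored at -80 ℃; drug measured by ESI triple-quadrupole LC-MS. Parameters from non-compartmental analysis, reported as mean ± SD. F = (AUCpo/Dosepo)/(AUCiv/Doseiv) × 100%.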

[2] = molecular target: T1, Free fatty acid receptor 1 (Homo sapiens, UniProt O14842); experiment: Agonist activity at human GPR40 expressed in CHO cells assessed as increase in intracellular Ca2+ flux by Fluo 4-AM dye based assay; type: functional, cell-based
[3] = molecular target: T2, Free fatty acid receptor 4 (Homo sapiens, UniProt Q5NUL3); experiment: Agonist activity at human GPR120 expressed in CHO cells assessed as increase in intracellular Ca2+ flux by Fluo 4-AM dye based assay; type: functional, cell-based
T2 sequence (Q5NUL3 whole entry): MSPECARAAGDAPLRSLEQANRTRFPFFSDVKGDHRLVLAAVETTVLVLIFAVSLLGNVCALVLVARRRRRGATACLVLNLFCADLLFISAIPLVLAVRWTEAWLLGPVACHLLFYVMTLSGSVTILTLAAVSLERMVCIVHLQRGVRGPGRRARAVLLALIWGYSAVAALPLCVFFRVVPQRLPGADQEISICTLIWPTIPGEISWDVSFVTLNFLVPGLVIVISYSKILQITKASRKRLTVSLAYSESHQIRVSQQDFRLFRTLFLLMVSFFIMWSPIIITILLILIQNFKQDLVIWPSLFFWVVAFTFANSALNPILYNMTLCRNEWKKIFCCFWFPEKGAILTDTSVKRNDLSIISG
Summary of the method: (§2)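 CHO cells stably expressing hGPR40 or hGPR120, seeded and incubated overnight at 37 ℃, 5% CO2. Loaded 90 min with Fluo 4-AM (3 μM) and probenecid (2.5 mM) in HBSS/0.1% BSA, washed, equilibrated 10 min. Ca2+ read as change in 585/525 ratio before and after compound addition; EC50 and Emax fitted from curves, Emax relative to reference agonist 4; mean ± SD, three independent experiments.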

[4] = AUC (0 to t) in Sprague-Dawley rat plasma at 1 mg/kg, iv by LC/MS analysis; type: ADME, organism-based; summary of the method: as §1
[5] = Cmax in Sprague-Dawley rat plasma at 10 mg/kg administered via oral gavage by LC/MS analysis; type: ADME, organism-based; set-up: dose 10 mg/kg, route oral; summary of the method: as §1
[6] = Mean residence time (last) in Sprague-Dawley rat plasma at 10 mg/kg administered via oral gavage by LC/MS analysis; type: ADME, organism-based; summary of the method: as §1
[7] = Cmax in Sprague-Dawley rat plasma at 1 mg/kg, iv by LC/MS analysis; type: ADME, organism-based; set-up: dose 1 mg/kg, route intravenous; summary of the method: as §1
[8] = molecular target: T3, Peroxisome proliferator-activated receptor gamma (Homo sapiens, UniProt P37231); experiment: Agonist activity at PPARgamma (unknown origin) expressed in HEK293T cells by luciferase reporter gene assay; type: cell-based
T3 sequence (P37231 whole entry): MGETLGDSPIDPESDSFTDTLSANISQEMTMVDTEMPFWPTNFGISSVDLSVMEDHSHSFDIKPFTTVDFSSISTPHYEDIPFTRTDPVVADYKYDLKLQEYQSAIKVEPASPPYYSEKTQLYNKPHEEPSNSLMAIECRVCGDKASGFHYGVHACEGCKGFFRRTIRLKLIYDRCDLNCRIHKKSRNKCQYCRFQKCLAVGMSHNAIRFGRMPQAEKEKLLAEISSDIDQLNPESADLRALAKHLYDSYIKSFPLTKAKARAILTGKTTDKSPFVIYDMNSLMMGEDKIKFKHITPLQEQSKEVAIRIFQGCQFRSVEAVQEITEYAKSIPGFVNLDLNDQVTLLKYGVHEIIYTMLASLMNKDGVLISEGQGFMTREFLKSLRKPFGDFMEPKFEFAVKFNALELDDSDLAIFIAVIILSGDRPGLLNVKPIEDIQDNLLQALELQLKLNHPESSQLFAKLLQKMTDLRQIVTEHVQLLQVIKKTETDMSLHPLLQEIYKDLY

[9] = Half life in Sprague-Dawley rat plasma at 1 mg/kg, iv by LC/MS analysis; type: ADME, organism-based; summary of the method: as §1
[10] = Half life in Sprague-Dawley rat plasma at 10 mg/kg administered via oral gavage by LC/MS analysis; type: ADME, organism-based; summary of the method: as §1
[11] = Mean residence time (last) in Sprague-Dawley rat plasma at 1 mg/kg, iv by LC/MS analysis; type: ADME, organism-based; summary of the method: as §1
[12] = molecular target: Free fatty acid receptor 1 (Mus musculus) (UniProt Q76JU9); experiment: Agonist activity at GPR40 in mouse MIN6 cells assessed as increase in 2 mM glucose-stimulated insulin secretion at 0.1 to 3 uM after 1 hr by ELISA; type: cell-based
Summary of the method: (§3)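 MIN6 cells pre-incubated 2 h at 37 ℃ in KRBH buffer with 0.1% BSA, then stimulated 1 h at 37 ℃ with 2 mM or 25 mM glucose, alone or with test agents. Insulin secreted into supernatant quantified by ELISA; mean ± SD of four independent experiments, compared with DMSO.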

[13] = AUC (0 to t) in Sprague-Dawley rat plasma at 10 mg/kg administered via oral gavage by LC/MS analysis; type: ADME, organism-based; summary of the method: as §1
[14] = test system: Mus musculus; experiment: Antidiabetic activity in ICR mouse assessed as decrease in blood glucose AUC at 10 to 20 mg/kg, po administered 30 mins prior to glucose challenge measured 120 mins post dose by OGTT; type: functional, organism-based
Summary of the method: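 Six-week-old male ICR mice fasted 16 h, n = 10 per group, dosed orally in 0.5% methylcellulose/20% PEG400 (10 or 20 mg/kg). Oral glucose load 2.5 g/kg by gavage 30 min later. Tail-vein glucose read at -30, 0, 30, 60, 90 and 120 min; AUC0-120 min computed and compared with vehicle.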

[15] = molecular target: Free fatty acid receptor 1 (Mus musculus) (UniProt Q76JU9); experiment: Agonist activity at GPR40 in mouse MIN6 cells assessed as increase in 25 mM glucose-stimulated insulin secretion at 300 nM after 1 hr by ELISA; type: cell-based; summary of the method: as §3
[16] = Tmax in Sprague-Dawley rat plasma at 10 mg/kg administered via oral gavage by LC/MS analysis; type: ADME, organism-based; summary of the method: as §1
[17] = molecular target: Free fatty acid receptor 1 (Mus musculus) (UniProt Q76JU9); experiment: Agonist activity at GPR40 in mouse MIN6 cells assessed as increase in 25 mM glucose-stimulated insulin secretion at 10 uM after 1 hr by ELISA; type: cell-based; summary of the method: as §3
[18] = molecular target: T1, Free fatty acid receptor 1; experiment: Agonist activity at human GPR40 expressed in HEK293T cells transfected with 5 ug of GPR40 expression plasmid assessed as increase in intracellular Ca2+ flux by Fluo 4-AM dye based assay; type: functional, cell-based; details: HEK-293T
Summary of the method: (§4)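 Plasmid titration: HEK293T cells transiently transfected with 5 μg or 0.05 μg hGPR40 expression plasmid, plated on poly-D-lysine and held 24 h. Loaded with Fluo 4-AM (3 μM) and probenecid (2.5 mM) in HBSS/0.1% BSA for 90 min, washed, equilibrated 10 min. Ca2+ response measured as change in 585/525 ratio after compound addition; mean ± SD of three experiments.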

[19] = Inhibition of hepatobiliary transporter in Sprague-Dawley rat sandwich-cultured rat hepatocytes assessed as decrease in d8-TCA by measuring biliary excretion index at 1 to 25 uM incubated for 15 mins followed by d8-TCA addition measured after 15 mins by LC-MS/MS analysis; type: ADME; details: 0.25 h
Summary of the method: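 Sandwich-cultured hepatocytes from male SD rats exposed to compound 15 min in standard HBSS. Cells rinsed and pre-incubated 15 min at 37 ℃ in standard or Ca2+-free HBSS, then incubated 15 min with compound plus 1 µM d8-TCA. Washed with ice-cold PBS; cellular d8-TCA measured by LC-MS/MS. BEI = (A_HBSS – A_Ca-free)/A_HBSS × 100%.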

[20] = molecular target: T1, Free fatty acid receptor 1; experiment: Agonist activity at human GPR40 expressed in CHO cells assessed as increase in intracellular Ca2+ flux by Fluo 4-AM dye based assay relative to 3-(4-((2',6'-dimethylbiphenyl-3-yl)methoxy)phenyl)propanoic acid; type: functional, cell-based; summary of the method: as §2
[21] = molecular target: T1, Free fatty acid receptor 1; experiment: Agonist activity at human GPR40 expressed in HEK293T cells transfected with 0.05 ug of GPR40 expression plasmid assessed as increase in intracellular Ca2+ flux by Fluo 4-AM dye based assay; type: functional, cell-based; details: HEK-293T; summary of the method: as §4

T1 sequence (O14842 whole entry): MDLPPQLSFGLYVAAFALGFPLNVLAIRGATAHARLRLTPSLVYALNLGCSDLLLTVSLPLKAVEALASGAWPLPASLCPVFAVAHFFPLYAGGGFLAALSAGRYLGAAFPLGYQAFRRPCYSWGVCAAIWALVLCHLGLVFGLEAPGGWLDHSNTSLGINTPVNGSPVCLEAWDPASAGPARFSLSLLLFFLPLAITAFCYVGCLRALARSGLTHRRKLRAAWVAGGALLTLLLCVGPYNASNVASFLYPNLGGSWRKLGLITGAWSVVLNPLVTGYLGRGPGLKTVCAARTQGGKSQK
Chain of Free fatty acid receptor 1 (Mus musculus) (Q76JU9 whole entry): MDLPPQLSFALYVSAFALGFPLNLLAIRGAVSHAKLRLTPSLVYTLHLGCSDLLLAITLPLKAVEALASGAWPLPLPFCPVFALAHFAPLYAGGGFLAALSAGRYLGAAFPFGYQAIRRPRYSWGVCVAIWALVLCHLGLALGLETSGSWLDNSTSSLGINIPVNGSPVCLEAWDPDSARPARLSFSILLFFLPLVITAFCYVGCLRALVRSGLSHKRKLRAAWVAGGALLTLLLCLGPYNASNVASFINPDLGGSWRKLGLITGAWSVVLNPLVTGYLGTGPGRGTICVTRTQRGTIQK

**Q.** With `CC#C[C@@H](CC(=O)O)c1ccc(OCc2cccc(-c3c(C)cc(OCCCS(C)(=O)=O)cc3C)c2)s1` as the molecule, how does the bioavailability [1] read?
**A.** Its bioavailability is 13.3%.

**Q.** What about the EC50 [2] of the same molecule?
**A.** Its EC50 is 0.081 µM.

**Q.** And the EC50 [3]?
**A.** Its EC50 is > 10 µM.

**Q.** What about the AUC(0-t) [4] of the same molecule?
**A.** The AUC(0-t) was 3320 ng·h/mL.

**Q.** And the Cmax [5]?
**A.** Its Cmax is 834 ng/mL.

**Q.** What about the MRT last [6] of the same molecule?
**A.** Its MRT last is 5 h.

**Q.** What about the Cmax [7] of the same molecule?
**A.** The Cmax was 2180 ng/mL.

**Q.** What about the EC50 [8] of the same molecule?
**A.** Its EC50 is > 10 µM.

**Q.** What about the half-life [9] of the same molecule?
**A.** Its half-life is 3.8 h.

**Q.** And the half-life [10]?
**A.** Its half-life is 3.9 h.

**Q.** And the MRT last [11]?
**A.** The MRT last was 3.2 h.

**Q.** And the Activity [12]?
**A.** Its Activity is “inactive”.

**Q.** And the AUC(0-t) [13]?
**A.** Its AUC(0-t) is 4420 ng·h/mL.

**Q.** What about the Activity [14] of the same molecule?
**A.** The Activity was “Active”.

**Q.** What about the Activity [15] of the same molecule?
**A.** The Activity was “Active”.

**Q.** What about the Tmax [16] of the same molecule?
**A.** Its Tmax is 1 h.

**Q.** And the Activity [17]?
**A.** Its Activity is “Active”.

**Q.** And the Activity [18]?
**A.** Its Activity is “Active”.

**Q.** And the Activity [19]?
**A.** The Activity was “Not Active”.

**Q.** What about the Emax [20] of the same molecule?
**A.** The Emax was 244%.

**Q.** What about the Activity [21] of the same molecule?
**A.** The Activity was “Active”.
